Data published in ChEMBL document CHEMBL1132401, “Glycosylation of fluoroquinolones through direct and oxygenated polymethylene linkages as a sugar-mediated active transport system for antimicrobials” (1999).

What was measured:
[1] = system: Enterococcus faecium; assay: Minimum concentration required to prevent the growth of vancomycin resistant (VanA) Enterococcus faecium strain A1745; format: functional
How it was run: (§1)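 Agar dilution susceptibility testing per NCCLS guidelines against resistant clinical isolates, with nonresistant ATCC stock strains run as controls. Plates were read at 19–24 h of incubation. MIC reported in µg/mL.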

[2] = system: Enterococcus faecalis; assay: Minimum concentration required to prevent the growth of high level gentamicin and beta- lactamase resistant (HLGR, BLA+) Enterococcus faecalis strain A0089; format: functional; how it was run: as §1
[3] = system: Enterococcus faecalis; assay: Minimum concentration required to prevent the growth of high level gentamicin and beta- lactamase resistant (HLGR, BLA+) Enterococcus faecalis strain A0090; format: functional; how it was run: as §1
[4] = system: Enterococcus faecalis; assay: Minimum concentration required to prevent the growth of nonresistant stock strain Enterococcus faecalis 51299 from American Type Culture Collection (ATCC); format: functional; how it was run: as §1
[5] = system: Enterococcus faecium; assay: Minimum concentration required to prevent the growth of nonresistant stock strain Enterococcus faecium 19434 from American Type Culture Collection (ATCC); format: functional
How it was run: (§2)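 Agar dilution susceptibility testing per NCCLS guidelines, covering clinical isolates (including resistant phenotypes) and nonresistant ATCC stock strains as controls. Plates read after 19–24 h of incubation. MIC reported in μg/mL.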

[6] = system: Enterococcus faecium; assay: Minimum concentration required to prevent the growth of vancomycin resistant (VanA) Enterococcus faecium strain A2320; format: functional; how it was run: as §1
[7] = system: Enterococcus faecium; assay: Minimum concentration required to prevent the growth of vancomycin resistant (VanB) Enterococcus faecium strain A0803; format: functional; how it was run: as §1
[8] = system: Enterococcus faecium; assay: Minimum concentration required to prevent the growth of vancomycin resistant (VanB) Enterococcus faecium strain A1087; format: functional; how it was run: as §1
[9] = system: Enterococcus faecalis; assay: Minimum concentration required to prevent the growth of vancomycin resistant (VanA) Enterococcus faecalis strain A0401; format: functional; how it was run: as §1
[10] = system: Enterococcus faecalis; assay: Minimum concentration required to prevent the growth of vancomycin resistant (VanA) Enterococcus faecalis strain A0402; format: functional; how it was run: as §1
[11] = system: Enterococcus faecalis; assay: Minimum concentration required to prevent the growth of nonresistant stock strain Enterococcus faecalis 29212 from American Type Culture Collection (ATCC); format: functional; how it was run: as §1
[12] = system: Escherichia coli; assay: Minimum concentration required to prevent the growth of cipro resistant (Cipro-R) Escherichia coli strain A3228; format: functional; how it was run: as §2
[13] = system: Escherichia coli; assay: Minimum concentration required to prevent the growth of cipro resistant (Cipro-R) Escherichia coli strain A3529; format: functional; how it was run: as §2
[14] = system: Escherichia coli; assay: Minimum concentration required to prevent the growth of cipro resistant (Cipro-R) Escherichia coli strain AA; format: functional; how it was run: as §2
[15] = system: Escherichia coli; assay: Minimum concentration required to prevent the growth of nonresistant stock Escherichia coli strain 25922 from American Type Culture Collection (ATCC); format: functional; details: ATCC25922; how it was run: as §2
[16] = system: Enterococcus faecalis; assay: Minimum concentration required to prevent the growth of vancomycin resistant (VanB) Enterococcus faecalis strain A1079; format: functional; how it was run: as §1
[17] = system: Enterococcus faecalis; assay: Minimum concentration required to prevent the growth of vancomycin resistant (VanB) Enterococcus faecalis strain A1081; format: functional; how it was run: as §1
[18] = system: Klebsiella pneumoniae; assay: Minimum concentration required to prevent the growth of cipro resistant (Cipro-I) Klebsiella pneumoniae strain AM; format: functional; how it was run: as §1
[19] = system: Listeria monocytogenes; assay: Minimum concentration required to prevent the growth of Listeria monocytogenes strain A0182; format: functional; how it was run: as §2
[20] = system: Listeria monocytogenes; assay: Minimum concentration required to prevent the growth of Listeria monocytogenes strain A0183; format: functional; how it was run: as §2
[21] = system: Pseudomonas aeruginosa; assay: Minimum concentration required to prevent the growth of Pseudomonas aeruginosa strain 28215; format: functional; how it was run: as §2
[22] = system: Staphylococcus epidermidis; assay: Minimum concentration required to prevent the growth of multiply resistant Staphylococcus epidermidis (MRSE) and cipro resistant (Cipro-R) coag.-neg. Staph. A0247; format: functional; how it was run: as §1
[23] = system: Staphylococcus epidermidis; assay: Minimum concentration required to prevent the growth of multiply resistant Staphylococcus epidermidis (MRSE) and cipro resistant (Cipro-R) coag.-neg. Staph. A0248; format: functional; how it was run: as §1
[24] = system: Staphylococcus epidermidis; assay: (§3) Minimum concentration required to prevent the growth of multiply resistant Staphylococcus epidermidis (MRSE) coag.-neg. Staph. A0244; format: functional; how it was run: as §1
[25] = system: Staphylococcus epidermidis; assay: Minimum concentration required to prevent the growth of multiply resistant Staphylococcus epidermidis (MRSE) coag.-neg. Staph. A0245; format: functional; how it was run: as §1
[26] = system: Staphylococcus aureus; assay: Minimum concentration required to prevent the growth of multiply resistant (MRSA) Staphylococcus aureus strain A0170; format: functional; how it was run: as §1
[27] = system: Staphylococcus aureus; assay: Minimum concentration required to prevent the growth of multiply resistant (MRSA) Staphylococcus aureus strain A0171; format: functional; how it was run: as §1
[28] = system: Staphylococcus aureus; assay: Minimum concentration required to prevent the growth of multiply resistant (MRSA) and cipro resistant (Cipro-R) Staphylococcus aureus strain A2800; format: functional; how it was run: as §1
[29] = system: Staphylococcus aureus; assay: Minimum concentration required to prevent the growth of multiply resistant (MRSA) and cipro resistant (Cipro-R) Staphylococcus aureus strain A2043; format: functional; how it was run: as §1
[30] = system: Pseudomonas aeruginosa; assay: Minimum concentration required to prevent the growth of Pseudomonas aeruginosa strain 28245; format: functional; how it was run: as §2
[31] = system: Klebsiella oxytoca; assay: Minimum concentration required to prevent the growth of cipro resistant (Cipro-R) Klebsiella oxytoca strain A3530
[32] = system: Klebsiella oxytoca; assay: Minimum concentration required to prevent the growth of cipro resistant (Cipro-I) Klebsiella oxytoca strain A3530; format: functional; how it was run: as §1
[33] = system: Staphylococcus epidermidis; assay: as §3
[34] = system: Staphylococcus aureus; assay: Minimum concentration required to prevent the growth of nonresistant stock strain Staphylococcus aureus 29213 from American Type Culture Collection (ATCC)
[35] = system: Staphylococcus aureus; assay: as above; remark: listed apart in the source
[36] = Enterococcus faecalis, read-out: MIC
[37] = Enterococcus faecium, read-out: MIC
[38] = Escherichia coli, read-out: MIC
[39] = Klebsiella pneumoniae, read-out: MIC
[40] = Listeria monocytogenes, read-out: MIC
[41] = Pseudomonas aeruginosa, read-out: MIC
[42] = Staphylococcus epidermidis, read-out: MIC
[43] = Staphylococcus aureus, read-out: MIC

Measured: MIC

O=C(O)c1cn(C2CC2)c2cc(N3CCN(C4OC(CO)C(O)C(O)C4O)CC3)c(F)cc2c1=O (stereo in doubt; form 1)
1 µg/mL: [3] | [11] | [16] | [24]; [42] | [30]
0.25 µg/mL: [21]; [41]
32 µg/mL: [13]; [38]
8 µg/mL: [5]; [37] | [14]; [38] | [31]
< 0.03 µg/mL: [15]
2 µg/mL: [2]; [36] | [9]; [36] | [10]; [36] | [18]; [39] | [19]; [40] | [20]; [40]
4 µg/mL: [7]; [37] | [8]; [37]
> 32 µg/mL: [1] | [6] | [12] | [22] | [23] | [28] | [29]
0.5 µg/mL: [4]; [36] | [17]; [36] | [25]; [42] | [26]; [43] | [27]; [43]

O=C(O)c1cn(C2CC2)c2cc(N3CCN(C4OC(CO)C(O)C(O)C4O)CC3)c(F)cc2c1=O (stereo in doubt; form 2)
> 32 µg/mL: [1]
32 µg/mL: [13]
0.5 µg/mL: [17] | [21] | [25] | [26] | [27]
8 µg/mL: [5] | [14] | [32]
4 µg/mL: [30]
1 µg/mL: [2] | [4] | [10] | [24]
2 µg/mL: [7] | [9] | [18] | [19] | [20]

O=C(O)c1cn(C2CC2)c2cc(N3CCN(C4OC(CO)C(O)C(O)C4O)CC3)c(F)cc2c1=O (stereo in doubt; form 3)
32 µg/mL: [13]
8 µg/mL: [5] | [14] | [32]
0.5 µg/mL: [21] | [25] | [26] | [27]
> 32 µg/mL: [1] | [12] | [22] | [23] | [28] | [29]
4 µg/mL: [7] | [8] | [18] | [30]
< 0.03 µg/mL: [15]
2 µg/mL: [19] | [20]
1 µg/mL: [17] | [24]

Cl.O=C(O)c1cn(C2CC2)c2cc(N3CCNCC3)c(F)cc2c1=O [CIPROFLOXACIN HYDROCHLORIDE]
4 µg/mL: [8] | [8]; [37]
0.25 µg/mL: [26]; [43]
8 µg/mL: [5] | [5]; [37]
2 µg/mL: [2]; [36] | [7] | [7]; [37] | [9]; [36] | [18] | [18]; [39]
0.5 µg/mL: [17] | [17]; [36] | [25] | [25]; [42] | [26] | [27] | [27]; [43] | [34] | [35]
1 µg/mL: [2] | [3] | [4]; [36] | [9] | [10]; [36] | [11] | [16] | [19] | [19]; [40] | [20] | [20]; [40] | [33] | [24] | [30]; [41]
